KCNQ1 act: potentiators or activators of human KCNQ1 potassium channel. P51787. CHO-K1 KCNQ1, thallium flux FluxOR fluorescence; hits give high values. B-score at 10 µM. actives 0.35% (n = 310,000). AID 2648;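 active means fluorescence ratio B-score, a plate-corrected score, at least three library SD, with initial intensity B-score within 5 SD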
Target sequence (P51787 whole entry, looked up): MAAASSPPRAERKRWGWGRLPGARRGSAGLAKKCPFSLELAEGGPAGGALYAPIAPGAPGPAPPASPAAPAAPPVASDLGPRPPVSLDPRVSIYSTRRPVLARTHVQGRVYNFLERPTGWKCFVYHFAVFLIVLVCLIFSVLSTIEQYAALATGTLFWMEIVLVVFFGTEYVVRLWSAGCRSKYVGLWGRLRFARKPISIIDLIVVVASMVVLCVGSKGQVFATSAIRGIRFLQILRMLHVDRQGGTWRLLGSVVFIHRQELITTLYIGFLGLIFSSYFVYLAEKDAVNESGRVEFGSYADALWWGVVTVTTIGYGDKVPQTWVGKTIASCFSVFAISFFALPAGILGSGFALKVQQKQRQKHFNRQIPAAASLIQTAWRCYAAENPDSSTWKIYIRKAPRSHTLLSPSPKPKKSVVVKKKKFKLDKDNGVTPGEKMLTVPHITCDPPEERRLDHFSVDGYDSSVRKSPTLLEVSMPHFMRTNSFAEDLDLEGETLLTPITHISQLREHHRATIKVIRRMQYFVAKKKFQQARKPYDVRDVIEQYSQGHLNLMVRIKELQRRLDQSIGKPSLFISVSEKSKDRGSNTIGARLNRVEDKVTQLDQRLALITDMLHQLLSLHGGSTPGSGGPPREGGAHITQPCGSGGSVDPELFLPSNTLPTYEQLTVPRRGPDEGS
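Medium – assay buffer, equal DMSO in all wells · Material – CHO-K1 cell line with stable KCNQ1 potassium channel expression · Signal – kinetic FluxOR thallium fluorescence, 10-s 1-Hz baseline, 110-s post-stimulus read · Compound – single concentration per compound, DMSO matched to controls · Schedule – 37 °C overnight plating, 90-min dark dye load, 20-min compound pretreatment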
KCNQ1 block: human KCNQ1 channel inhibition. P51787. CHO-K1 KCNQ1, FluxOR thallium flux fluorescence; hits give high values. B-score at 10 µM. actives 1.3% (n = 310,000);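 active means compounds whose thallium flux B-score, printed positive for inhibition, exceeds three library SD while starting fluorescence stays within three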;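 further: channel opened by potassium depolarization with thallium stimulus after 20 min compound exposure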
AI-2 QS modul: modulators of Vibrio harveyi AI-2 quorum sensing system; AID 2094; actives 0.4% (n = 300,000); activity change, % at 7.5 µM; Vibrio harveyi JMH597 AI-2 luminescence/OD600 ratio, 9 h; hits give low values; strain lacks LuxN and CqsS sensors; 0 = neutral-control median; in the data active means activity change below about -75%, passing the limit was not always enough;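 further: luminescence divided by OD600 gain over 9 h not by final OD600 alone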
hERG rescue: hERG (human) protection from proarrhythmic block. CHO-hERG, FluxOR thallium flux, dofetilide IC70 present. actives 0.51% (n = 310,000). Q12809. AID 1511. activation (rescue from dofetilide block), less the hit threshold, % at 10 µM;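 active means activation above the mean of controls blocked by dofetilide plus 5 SD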;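 further: thallium influx through hERG after potassium depolarization seen as dye fluorescence rise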
KCC2 mod: KCC2 (human) Cl- transport modulation; KCC2 cells, thallium flux FluoZin-2 fluorescence; Q9H2X9; actives 2.2% (n = 190,000); B-score of Tl+ flux slope (higher = more flux/activation; lower = inhibition) at 10 µM;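 active means thallium flux slope and its plate-corrected score both differing from the plate sample mean at a set confidence after two filtering rounds, in either direction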;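 further: slope of fluorescence scaled to starting intensity during 10 to 20 s after thallium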
Mot1-301 SUMO: SUMOylation pathway inhibition by Mot1-301 growth rescue. S. cerevisiae Mot1-301 growth rescue, ATP luminescence, 38.5C; percent above DMSO median, 100 means doubled. growth rescue, % at 18.8 µM. actives 1% (n = 320,000);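 active means every valid replicate shows activation above 250% relative to neutral control wells; inactive means the rest, any valid replicate at or below 250%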
Large screens that a line does not name were inactive. The list is not random: actives were taken first. Their share in the collection is about 4.2%.

CCCn1c(C)cc(C=O)c1C	hERG rescue 5.6
CCCCCCCSc1cc(OC)c(CCN(C)C)cc1OC	none (no result: KCC2 mod)
CCOC(=O)c1c(NS(=O)(=O)c2ccccc2)n(CCCOC)c2nc3ccccc3nc12	hERG rescue 8.4
Cc1cc(N2CCCC2)ccc1C=C(C#N)C#N	KCNQ1 block 12
O=C(O)CCC(=O)NCCC1=c2ccccc2=N/C1=C\c1c(O)n(Cc2ccc(F)cc2)c(=S)[nH]c1=O	hERG rescue 6.2
COc1ccc(-c2csc(NC(=O)COC(=O)Cc3ccccc3)n2)cc1OC	none
CC1(C)C[C@H]2C=C(C=O)[C@]3(C=O)C[C@]3(C)[C@H]2C1	KCNQ1 act 21, Mot1-301 SUMO 358.4
COc1ccc(NP(=O)(Oc2cccc(C)c2)Oc2cccc(C)c2)cc1OC	none
O=C(c1ccc(N2CC3CC(C2)c2cccc(=O)n2C3)c([N+](=O)[O-])c1)N1CCCC1 (centres undefined)	none
COC1CCCCC1NCCc1ccccc1 (centres undefined)	hERG rescue 5.0
CN1c2ccc([N+](=O)[O-])cc2CC2(C(=O)NC(=O)N(c3ccc(Br)cc3)C2=O)C1c1ccccc1 (centres undefined)	KCNQ1 block 6
COc1ccc(-c2cc(-c3ccccc3)[n+](C)c(-c3ccccc3)c2)cc1	KCNQ1 block 12
O=C1NC(=O)C(CCc2ccncc2)(c2ccccc2)C(=O)N1	none
CN1/C(=C\C=C\C2=[N+](C)c3ccc4ccccc4c3C2(C)C)C(C)(C)c2ccccc21	KCC2 mod -6.01 (no result: KCNQ1 act, KCNQ1 block, AI-2 QS modul, hERG rescue)
CCOc1cc2c(cc1OCC)-n1cccc1C(c1ccc(C(C)C)cc1)NC2 (centres undefined)	none (no result: KCC2 mod)
C/C(=N\N1CCCCCC1)c1c(O)n(-c2ccccc2C)c(=O)[nH]c1=O	none
COC(=O)C1=C(c2ccc(-c3ccccc3)c(F)c2)C[C@@H]2CC[C@H]1N2C(=O)N1CCOCC1	none (no result: KCNQ1 act, KCNQ1 block, AI-2 QS modul, hERG rescue, KCC2 mod)
COc1ccc(CN2C(=O)NC(=O)/C(=C/c3ccc([N+](=O)[O-])o3)C2=O)cc1	none (no result: KCNQ1 act, KCNQ1 block, AI-2 QS modul, hERG rescue, Mot1-301 SUMO)
Cc1ccsc1/C=C1\C(=O)NC(=S)N(C)C1=O	KCNQ1 block 8 (no result: KCC2 mod)
COC(=O)C(O)(c1ccc(NC(=O)Oc2ccccc2)cc1)C(F)(F)F (centres undefined)	AI-2 QS modul -76.1
Cc1ccc(-c2cc(-c3ccccc3)cc(-c3ccccc3)[n+]2-c2ccc(C(=O)O)cc2)cc1	none (no result: KCC2 mod)
C[C@]12CCC3C(CC[C@H]4C[C@@H](O)CC[C@]34C)C1CC[C@@H]2OC(=O)[C@H](N)CCCCN (some centres undefined)	none (no result: KCNQ1 act, KCNQ1 block, AI-2 QS modul, hERG rescue, KCC2 mod)
COc1ccc(N2C(=O)NC(=O)C(CCc3ccncc3)(CCc3ccncc3)C2=O)cc1	hERG rescue 4.6
COc1cccc(-c2sc3ccccc3c2-c2ccc(OCCN3CCOCC3)cc2)c1	Mot1-301 SUMO 462.5 (no result: KCNQ1 act, KCNQ1 block, AI-2 QS modul, hERG rescue, KCC2 mod)
CC1CCC(C(C)C)C(OC(=O)Cn2c(COc3ccccc3)[n+](C)c3ccccc32)C1 (centres undefined)	KCNQ1 block 10
N#CCCn1cc(C(=O)Nc2ccccc2Cl)c(-c2ccc(F)cc2)n1	hERG rescue 8.2 (no result: KCC2 mod)
Cc1ccc(-c2cc(-c3ccc(C)cc3)[n+](-c3ccc(C(=O)O)cc3)c(-c3ccc(C)cc3)c2)cc1	none (no result: KCC2 mod)
Cc1ccsc1C(=O)C1CCCN(Cc2ccn[nH]2)C1 (centres undefined)	none
Cc1ccc(OP(=O)(Nc2cccc(C)c2)Oc2ccc(C)cc2)cc1	KCNQ1 block 6 (no result: KCC2 mod)
COC(=O)C1=C(c2ccc(C(C)=O)cc2)C[C@@H]2CC[C@H]1N2C(=O)NCCOc1ccccc1Cl	none (no result: KCNQ1 act, KCNQ1 block, AI-2 QS modul, hERG rescue, KCC2 mod)
CN1C(=O)/C(=C/c2ccc(Cl)s2)C(=O)NC1=S	hERG rescue 5.2 (no result: KCC2 mod)
O=C(/C=C/c1c[nH]c2ccccc12)c1c(O)n(CCc2ccccc2)c(=O)[nH]c1=O	none
COc1ccc(/C=C2\C(=O)NC(=S)N(C)C2=O)cc1C	none (no result: KCC2 mod)
Cc1cc(OCC(=O)O)c2c3c(c(=O)oc2c1)CCCC3	none
CC1Oc2cc3c(-c4c(O)cc(O)c5c(O)c6c(cc45)OC(C)C(C)C6=O)c(O)cc(O)c3c(O)c2C(=O)C1C (centres undefined)	AI-2 QS modul -88.5
C[C@]12CCC3C(CC[C@H]4C[C@@H](O)CC[C@]34C)C1C[C@@H](Br)[C@H]2O (some centres undefined)	none (no result: KCNQ1 act, KCNQ1 block, AI-2 QS modul, hERG rescue, KCC2 mod)
Cc1ccc(C[n+]2c(-c3ccc(C)cc3)cc(-c3ccc(C)cc3)cc2-c2ccc(C)cc2)cc1	KCNQ1 act 34, Mot1-301 SUMO 280.2 (no result: KCC2 mod)
CCCCCSc1cc(OC)c(CCN)cc1OC	KCNQ1 block 6
O=S(=O)(c1ccccc1)N1CCCCC1c1cccnc1 (centres undefined)	hERG rescue 8.4 (no result: KCC2 mod)
CC(=NCC1CCCO1)c1c(O)n(-c2ccc(Cl)cc2)c(=O)[nH]c1=O (centres undefined)	Mot1-301 SUMO 547.4 (no result: KCC2 mod)
N#CC1=C(N)Oc2c(c(=O)oc3ccccc23)C1c1cccnc1 (centres undefined)	hERG rescue 18.2
COC(=O)C1=C(c2cccc(OC)c2OC)C[C@@H]2CC[C@H]1N2C(=O)N1CCC(C)CC1	none (no result: KCC2 mod)
CCc1ccc(N2C(=O)NC(=O)C(CCc3ccncc3)(CCc3ccncc3)C2=O)cc1	none
Cc1nn(Cc2ccccc2)c(Cl)c1C(=O)NC1CCCc2ccccc21 (centres undefined)	none
COc1ccc(CCNC2CCCCCC2)cc1	none (no result: KCC2 mod)
CCCCn1c(=O)c(C(=O)NCc2ccccc2)c(O)c2ccccc21	KCNQ1 block 8 (no result: KCC2 mod)
COC(=O)C1=C(c2ccc(S(C)(=O)=O)cc2)C[C@@H]2CC[C@H]1N2C(=O)NCc1ccc(C(F)(F)F)cc1	none (no result: KCC2 mod)
CCCCn1c(=O)c(C(=O)NCc2ccncc2)c(O)c2ccccc21	none
COC(=O)C1=C(c2ccc(Cl)c(C(F)(F)F)c2)C[C@@H]2CC[C@H]1N2C(=O)NCc1ccco1	none (no result: KCNQ1 act, KCNQ1 block, AI-2 QS modul, hERG rescue, KCC2 mod)
Clc1ccc(CSC(Cn2ccnc2)c2ccc(Cl)cc2Cl)cc1 (centres undefined)	KCNQ1 block 6
C=CCN1C(=O)/C(=C/c2ccc(Br)s2)C(=O)NC1=S	none (no result: KCC2 mod)
CC1(C)CSC(=NCc2ccccc2)N1	KCNQ1 act 7
CCn1nc(-c2ccccc2)nc2c(=O)n(C)c(=O)nc1-2	AI-2 QS modul -92.5
Cc1cccc(OP(=O)(Nc2ccc(F)cc2)Oc2cccc(C)c2)c1	KCNQ1 block 8
COc1ccc(-n2c(=O)[nH]c3ccccc3c2=O)c(OC)c1	none
COc1ccc(-c2nn(CCC#N)cc2C(=O)Nc2ccccc2Cl)cc1	none (no result: KCC2 mod)
C1=CC(Cc2cncs2)c2ccccc21 (centres undefined)	none (no result: KCNQ1 act, KCNQ1 block, AI-2 QS modul, hERG rescue, KCC2 mod)

Assay outcomes as filed in PubChem BioAssay.
